Results from paper PMC9398166 (Molecular Cancer Therapeutics, 2021).

Assays:
[1] = Pharmacokinetics and brain distribution after repeat oral administration; assay type: in vivo; settings: male Sprague Dawley rats; single oral administration
Method in brief: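 Male Sprague Dawley rats received 10 mg/kg orally once daily for 7 consecutive days. Plasma concentration profiles were determined on days 1 and 7. On day 7, terminal samples of plasma, cerebrospinal fluid and brain tissue were collected 1, 4 and 24 h postdose and analyzed by LC/MS-MS. Brain tissue levels were compared with plasma levels.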

[2] = Pharmacokinetic/pharmacodynamic analysis of phospho-ALK; assay type: in vivo, mice; settings: SCID/beige, mouse, plasma, oral
[3] = biological target: EML4-ALK G1202R/L1196M fusion phosphorylation (Homo sapiens, UniProt Q9HC35+Q9UM73, G1202R/L1196M); experiment: as above; assay type: in vivo, mice; settings: mouse, read-out: phosphorylation inhibition of EML4-ALK G1202R/L1196M fusion
[4] = patients; ref FDA label; cited from earlier work
[5] = Free; assay type: in vivo, mice; settings: SCID/beige, mouse, plasma, oral, 5 mg/kg
[6] = test system: ALK(G1202R); settings: cited from earlier work
[7] = ref FDA label; cited from earlier work

CC1(C)COc2ccc(F)cc2CN2c3nc4c(cnn4cc3OC[C@H]2C(F)F)C(=O)N1 [TPX-0131, (4S)-4-(difluoromethyl)-8-fluoro-13,13-dimethyl-3,4,13,14-tetrahydro-6H-18,1-(metheno)[1,4]oxazino[3,4-i]pyrazolo[4,3-f][1,4,8,10]benzoxatriazacyclotridecin-15(12H)-one]
absorption [1]: rapid absorption
elimination half-life [1]: long elimination half-life
concentration at 2 h [2]: 19.5 nM
inhibition at 0.0195 µM [3]: > 90%

C[C@H]1Oc2cc(cnc2N)-c2c(nn(C)c2C#N)CN(C)C(=O)c2ccc(F)cc21 [Lorlatinib, lorlatinib]
AUC0–24h [4]: 5650 ng·h/mL
Cave unbound exposure [4]: approximately 155 nmol/L
concentration at 12 h [5]: 358 nM
plasma protein binding [7]: 66%
